Reference: ChEMBL document CHEMBL4376812 (J Med Chem, 2019)

Target: JAK1/TYK2 (Homo sapiens, UniProt P23458+P29597)
Assay: Inhibition of JAK1/TYK2 in human Kit225 T cells assessed as inhibition of STAT phosphorylation by luciferase reporter assay
Type: cell-based
Details: not given
Outline: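 T-cells carrying a stably integrated STAT-dependent luciferase reporter were stimulated with IFNα or IL-23 to measure TYK2/JAK1-dependent signalling. Dose–response curves gave IC50.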

Sequence of JAK1/TYK2 (P23458 whole entry): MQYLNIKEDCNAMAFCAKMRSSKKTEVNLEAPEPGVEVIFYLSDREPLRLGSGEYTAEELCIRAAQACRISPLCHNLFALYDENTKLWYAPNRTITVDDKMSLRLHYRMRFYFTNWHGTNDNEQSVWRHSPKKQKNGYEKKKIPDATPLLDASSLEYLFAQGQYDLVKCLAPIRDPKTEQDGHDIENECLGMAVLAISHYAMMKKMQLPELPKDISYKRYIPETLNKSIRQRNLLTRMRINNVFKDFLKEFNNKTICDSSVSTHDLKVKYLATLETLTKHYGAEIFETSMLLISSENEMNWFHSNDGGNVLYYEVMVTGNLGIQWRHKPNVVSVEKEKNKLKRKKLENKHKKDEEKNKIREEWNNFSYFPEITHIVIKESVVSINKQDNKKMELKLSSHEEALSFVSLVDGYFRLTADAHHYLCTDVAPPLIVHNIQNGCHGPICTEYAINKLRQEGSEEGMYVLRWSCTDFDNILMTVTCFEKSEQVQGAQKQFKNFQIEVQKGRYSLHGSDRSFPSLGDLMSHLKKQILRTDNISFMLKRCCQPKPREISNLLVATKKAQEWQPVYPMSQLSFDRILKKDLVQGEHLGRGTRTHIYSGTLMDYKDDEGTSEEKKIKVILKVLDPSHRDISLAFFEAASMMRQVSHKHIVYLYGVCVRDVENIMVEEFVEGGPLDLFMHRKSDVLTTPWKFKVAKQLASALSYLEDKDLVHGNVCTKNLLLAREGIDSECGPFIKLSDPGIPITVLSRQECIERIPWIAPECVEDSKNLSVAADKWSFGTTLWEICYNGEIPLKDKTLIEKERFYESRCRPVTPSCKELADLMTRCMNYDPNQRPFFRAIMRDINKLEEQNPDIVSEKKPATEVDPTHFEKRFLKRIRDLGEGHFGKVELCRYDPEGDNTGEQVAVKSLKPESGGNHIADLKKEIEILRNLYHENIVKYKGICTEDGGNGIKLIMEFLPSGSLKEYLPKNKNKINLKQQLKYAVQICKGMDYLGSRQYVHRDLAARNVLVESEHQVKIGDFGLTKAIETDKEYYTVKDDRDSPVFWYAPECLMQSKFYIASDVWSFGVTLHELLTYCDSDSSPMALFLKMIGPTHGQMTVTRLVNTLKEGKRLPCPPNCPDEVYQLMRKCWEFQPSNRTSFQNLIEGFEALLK
Sequence of JAK1/TYK2 (P29597 whole entry): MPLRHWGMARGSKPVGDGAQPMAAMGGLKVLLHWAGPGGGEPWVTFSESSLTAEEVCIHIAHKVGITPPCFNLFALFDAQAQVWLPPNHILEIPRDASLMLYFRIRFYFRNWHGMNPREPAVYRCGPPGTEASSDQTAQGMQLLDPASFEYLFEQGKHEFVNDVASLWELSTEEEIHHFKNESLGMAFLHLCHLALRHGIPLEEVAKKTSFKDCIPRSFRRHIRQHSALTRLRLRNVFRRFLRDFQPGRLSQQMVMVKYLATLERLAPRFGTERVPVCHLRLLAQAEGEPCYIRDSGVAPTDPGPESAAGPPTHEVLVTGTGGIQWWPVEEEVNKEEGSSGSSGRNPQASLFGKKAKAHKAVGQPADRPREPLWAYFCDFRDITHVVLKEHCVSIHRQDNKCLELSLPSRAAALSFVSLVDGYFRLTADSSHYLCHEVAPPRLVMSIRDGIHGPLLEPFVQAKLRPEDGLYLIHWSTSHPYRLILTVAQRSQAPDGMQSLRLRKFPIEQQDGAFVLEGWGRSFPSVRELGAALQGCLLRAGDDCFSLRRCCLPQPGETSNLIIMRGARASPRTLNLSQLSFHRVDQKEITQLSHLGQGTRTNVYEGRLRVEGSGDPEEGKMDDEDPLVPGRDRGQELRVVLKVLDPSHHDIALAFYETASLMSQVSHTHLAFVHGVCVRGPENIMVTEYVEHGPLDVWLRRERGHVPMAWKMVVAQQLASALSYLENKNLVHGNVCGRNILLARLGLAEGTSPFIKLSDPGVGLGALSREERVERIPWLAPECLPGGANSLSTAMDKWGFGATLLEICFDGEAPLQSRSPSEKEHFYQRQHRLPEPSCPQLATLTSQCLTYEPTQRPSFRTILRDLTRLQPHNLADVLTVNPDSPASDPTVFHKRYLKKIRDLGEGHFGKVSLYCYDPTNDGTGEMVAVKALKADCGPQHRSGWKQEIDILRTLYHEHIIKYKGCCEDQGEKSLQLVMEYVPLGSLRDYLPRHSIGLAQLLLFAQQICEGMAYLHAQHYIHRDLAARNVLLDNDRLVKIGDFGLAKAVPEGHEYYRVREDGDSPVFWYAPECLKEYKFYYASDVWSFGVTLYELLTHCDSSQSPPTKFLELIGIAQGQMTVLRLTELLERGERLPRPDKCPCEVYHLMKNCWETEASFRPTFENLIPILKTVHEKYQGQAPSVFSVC

| Compound | IC50 [nM] |
| --- | --- |
| [2H]C([2H])([2H])NC(=O)c1cnc(NC(=O)C2CC2)cc1Nc1cccc(-c2ncn(C)n2)c1OC | 8 |
| CNC(=O)c1cnc(Nc2cc(C)nc(C)n2)cc1Nc1cccc(-c2ncn(C)n2)c1OC | 12 |
| CNC(=O)c1ccc(Nc2cc(Nc3ccc(F)cn3)ncc2C(=O)NC)c(OC)c1 | 490 |
| CNC(=O)c1cnc(Nc2cc(C)c(F)cn2)cc1Nc1cccc(C(=O)NCc2ccccn2)c1OC | 22 |
| CNC(=O)c1cnc(Nc2cc(C)c(F)cn2)cc1Nc1cccc(-c2ncnn2C)c1OC | 15 |
| CNC(=O)c1cnc(Nc2cc(C)c(F)cn2)cc1Nc1cccc(-c2n[nH]c(C)n2)c1OC | 7 |
| CNC(=O)c1cnc(Nc2cc(C)c(F)cn2)cc1Nc1cccc(C(=O)NCCN2CCOCC2)c1OC | 51 |
| CNC(=O)c1cccc(Nc2cc(Nc3ccc(F)cn3)ncc2C(=O)NC)c1 | 7500 |
| CCNC(=O)c1cccc(Nc2cc(Nc3cc(C)c(F)cn3)ncc2C(=O)NC)c1OC | 28 |
| CNC(=O)c1cnc(Nc2cc(C)c(F)cn2)cc1Nc1cccc(-c2nc[nH]n2)c1OC | 8 |
| CNC(=O)c1cnc(Nc2cc(C)c(F)cn2)cc1Nc1cccc(C(N)=O)c1OC | 30 |
| CNC(=O)c1cnc(Nc2ccc(F)cn2)cc1Nc1cccc(C(=O)NC)c1OC | 78 |
| CNC(=O)c1cnc(Nc2cc(C)c(F)cn2)cc1Nc1cccc(-c2ncn(C)n2)c1OC | 4 |
| CNC(=O)c1cnc(Nc2ccc(C#N)cn2)cc1Nc1cccc(-c2ncn(C)n2)c1OC | 6 |
| CNC(=O)c1cnc(Nc2cc(C)c(F)cn2)cc1Nc1cccc(-c2ccn(C)n2)c1OC | 9 |
| CNC(=O)c1cnc(Nc2cc(C)c(F)cn2)cc1Nc1cccc(C(=O)N(C)C)c1OC | 130 |
| CNC(=O)c1cnc(NC(=O)C2CC2)cc1Nc1cccc(-c2ncn(C)n2)c1OC | 14 |
| CNC(=O)c1cnc(Nc2ccc(F)cn2)cc1Nc1cccc(C(N)=O)c1OC | 63 |
| CNC(=O)c1cnc(Nc2cc(C)c(F)cn2)cc1Nc1cccc(-c2nnco2)c1OC | 15 |
| CNC(=O)c1cnc(Nc2ccc(F)cn2)cc1Nc1ccc(C(N)=O)cc1OC | 930 |
| CNC(=O)c1cnc(Nc2ccc(F)cn2)cc1Nc1cccc(C#N)c1OC | 34 |
| CNC(=O)c1cnc(Nc2cc(C)c(F)cn2)cc1Nc1cccc(C(=O)NCCO)c1OC | 220 |
| CNC(=O)c1cnc(Nc2cc(C)c(F)cn2)cc1Nc1cccc(-c2ccnn2C)c1OC | 70 |
| CNC(=O)c1cnc(Nc2ccc(F)cn2)cc1Nc1cccc(C(=O)O)c1OC | > 10000 |
| CNC(=O)c1cnc(Nc2cc(C)c(F)cn2)cc1Nc1cccc(C(=O)NCC2CC2)c1OC | 64 |
| CNC(=O)c1cnc(Nc2cc(C)c(F)cn2)cc1Nc1cccc(C(=O)NC)c1OC | 47 |
| CNC(=O)c1cnc(Nc2cc(C)c(F)cn2)cc1Nc1cccc(-c2nncn2C)c1OC | 16 |
| CNC(=O)c1cnc(Nc2cc(C)c(F)cn2)cc1Nc1cccc(-c2nnc(C)o2)c1OC | 12 |

Target: Non-receptor tyrosine-protein kinase TYK2 (Homo sapiens, UniProt P29597)
Sequence (P29597 whole entry): as above
Assay: Inhibition of TYK2 in human whole blood assessed as decrease in IFNalpha-induced STAT5 phosphorylation preincubated for 1 hr followed by stimulation with IFN-alpha for 15 mins by fluorescence analysis
Type: tissue-based
Details: not given
Outline: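 Human whole blood stimulated with IFNα; STAT5 phosphorylation was read in cells by staining and flow cytometry. IC50 from dose–response; mean of at least three experiments.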

| Compound | IC50 [nM] |
| --- | --- |
| [2H]C([2H])([2H])NC(=O)c1cnc(NC(=O)C2CC2)cc1Nc1cccc(-c2ncn(C)n2)c1OC | 13 |
| CNC(=O)c1cnc(Nc2cc(C)nc(C)n2)cc1Nc1cccc(-c2ncn(C)n2)c1OC | 19 |
| CNC(=O)c1ccc(Nc2cc(Nc3ccc(F)cn3)ncc2C(=O)NC)c(OC)c1 | 520 |
| CNC(=O)c1cnc(Nc2cc(C)c(F)cn2)cc1Nc1cccc(C(=O)NCc2ccccn2)c1OC | 180 |
| CNC(=O)c1cnc(Nc2cc(C)c(F)cn2)cc1Nc1cccc(-c2ncnn2C)c1OC | 87 |
| CNC(=O)c1cnc(Nc2cc(C)c(F)cn2)cc1Nc1cccc(-c2n[nH]c(C)n2)c1OC | 40 |
| CNC(=O)c1cnc(Nc2cc(C)c(F)cn2)cc1Nc1cccc(C(=O)NCCN2CCOCC2)c1OC | 160 |
| CNC(=O)c1cccc(Nc2cc(Nc3ccc(F)cn3)ncc2C(=O)NC)c1 | > 10000 |
| CCNC(=O)c1cccc(Nc2cc(Nc3cc(C)c(F)cn3)ncc2C(=O)NC)c1OC | 280 |
| CNC(=O)c1cnc(Nc2cc(C)c(F)cn2)cc1Nc1cccc(-c2nc[nH]n2)c1OC | 23 |
| CNC(=O)c1cnc(Nc2cc(C)c(F)cn2)cc1Nc1cccc(C(N)=O)c1OC | 62 |
| CNC(=O)c1cnc(Nc2ccc(F)cn2)cc1Nc1cccc(C(=O)NC)c1OC | 230 |
| CNC(=O)c1cnc(Nc2cc(C)c(F)cn2)cc1Nc1cccc(-c2ncn(C)n2)c1OC | 12 |
| CNC(=O)c1cnc(Nc2ccc(C#N)cn2)cc1Nc1cccc(-c2ncn(C)n2)c1OC | 15 |
| [2H]C([2H])([2H])NC(=O)c1nnc(NC(=O)C2CC2)cc1Nc1cccc(-c2ncn(C)n2)c1 | > 10000 |
| CNC(=O)c1cnc(Nc2cc(C)c(F)cn2)cc1Nc1cccc(-c2ccn(C)n2)c1OC | 79 |
| CNC(=O)c1cnc(Nc2cc(C)c(F)cn2)cc1Nc1cccc(C(=O)N(C)C)c1OC | 750 |
| CNC(=O)c1cnc(NC(=O)C2CC2)cc1Nc1cccc(-c2ncn(C)n2)c1OC | 16 |
| CNC(=O)c1cnc(Nc2ccc(F)cn2)cc1Nc1cccc(C(N)=O)c1OC | 120 |
| CNC(=O)c1cnc(Nc2cc(C)c(F)cn2)cc1Nc1cccc(-c2nnco2)c1OC | 170 |
| CNC(=O)c1cnc(Nc2ccc(F)cn2)cc1Nc1ccc(C(N)=O)cc1OC | 390 |
| CNC(=O)c1cnc(Nc2ccc(F)cn2)cc1Nc1cccc(C#N)c1OC | 570 |
| CNC(=O)c1cnc(Nc2cc(C)c(F)cn2)cc1Nc1cccc(C(=O)NCCO)c1OC | 270 |
| CNC(=O)c1cnc(Nc2cc(C)c(F)cn2)cc1Nc1cccc(-c2ccnn2C)c1OC | 300 |
| CNC(=O)c1cnc(Nc2ccc(F)cn2)cc1Nc1cccc(C(=O)O)c1OC | > 10000 |
| CNC(=O)c1cnc(Nc2cc(C)c(F)cn2)cc1Nc1cccc(C(=O)NCC2CC2)c1OC | 870 |
| CNC(=O)c1cnc(Nc2cc(C)c(F)cn2)cc1Nc1cccc(C(=O)NC)c1OC | 140 |
| CNC(=O)c1cnc(Nc2cc(C)c(F)cn2)cc1Nc1cccc(-c2nncn2C)c1OC | 150 |
| CNC(=O)c1cnc(Nc2cc(C)c(F)cn2)cc1Nc1cccc(-c2nnc(C)o2)c1OC | 100 |

Target: Non-receptor tyrosine-protein kinase TYK2 (Mus musculus, UniProt Q9R117)
Sequence (Q9R117 whole entry): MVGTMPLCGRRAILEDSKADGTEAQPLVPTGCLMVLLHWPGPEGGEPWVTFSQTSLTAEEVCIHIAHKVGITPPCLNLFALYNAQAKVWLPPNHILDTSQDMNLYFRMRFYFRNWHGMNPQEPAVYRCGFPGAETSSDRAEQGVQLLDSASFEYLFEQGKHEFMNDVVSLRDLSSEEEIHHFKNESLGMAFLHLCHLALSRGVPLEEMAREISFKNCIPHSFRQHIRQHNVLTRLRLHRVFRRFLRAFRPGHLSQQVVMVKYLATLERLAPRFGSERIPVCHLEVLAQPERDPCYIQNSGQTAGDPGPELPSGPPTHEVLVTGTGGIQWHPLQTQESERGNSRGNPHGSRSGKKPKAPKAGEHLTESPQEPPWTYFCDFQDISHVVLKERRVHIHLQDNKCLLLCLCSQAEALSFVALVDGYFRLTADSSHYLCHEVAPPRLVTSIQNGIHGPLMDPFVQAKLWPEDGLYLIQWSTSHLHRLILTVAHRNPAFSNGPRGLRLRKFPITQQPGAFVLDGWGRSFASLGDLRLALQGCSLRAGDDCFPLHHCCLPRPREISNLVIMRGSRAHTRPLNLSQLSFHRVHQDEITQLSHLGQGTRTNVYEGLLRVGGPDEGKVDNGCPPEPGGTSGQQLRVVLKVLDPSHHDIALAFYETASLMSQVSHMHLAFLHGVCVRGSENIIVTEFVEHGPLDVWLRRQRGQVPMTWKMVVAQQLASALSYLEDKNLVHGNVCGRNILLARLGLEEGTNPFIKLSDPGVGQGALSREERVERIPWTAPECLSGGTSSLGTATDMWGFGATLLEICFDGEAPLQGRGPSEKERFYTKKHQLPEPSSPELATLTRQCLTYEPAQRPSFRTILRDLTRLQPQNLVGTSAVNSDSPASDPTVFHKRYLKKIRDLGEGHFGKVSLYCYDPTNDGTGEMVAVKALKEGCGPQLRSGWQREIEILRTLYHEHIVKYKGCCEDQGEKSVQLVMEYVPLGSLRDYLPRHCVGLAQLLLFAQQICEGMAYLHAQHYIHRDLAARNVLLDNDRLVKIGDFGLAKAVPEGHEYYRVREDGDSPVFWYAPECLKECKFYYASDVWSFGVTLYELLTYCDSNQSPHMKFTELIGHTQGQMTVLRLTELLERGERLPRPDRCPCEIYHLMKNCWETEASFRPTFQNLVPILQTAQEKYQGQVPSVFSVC
Assay: Inhibition of TYK2 in mouse whole blood assessed as decrease in IFNalpha-induced STAT1 phosphorylation preincubated for 1 hr followed by stimulation with IFN-alpha for 15 mins by fluorescence analysis
Type: tissue-based
Details: not given
Outline: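 Mouse whole blood stimulated with IFNα; STAT1 phosphorylation was measured by cellular staining and flow cytometry. Read as IC50.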

| Compound | IC50 [nM] |
| --- | --- |
| [2H]C([2H])([2H])NC(=O)c1cnc(NC(=O)C2CC2)cc1Nc1cccc(-c2ncn(C)n2)c1OC | 100 |
| CNC(=O)c1cnc(Nc2cc(C)nc(C)n2)cc1Nc1cccc(-c2ncn(C)n2)c1OC | 730 |
| CNC(=O)c1cnc(Nc2cc(C)c(F)cn2)cc1Nc1cccc(-c2ncnn2C)c1OC | 380 |
| CNC(=O)c1cnc(Nc2cc(C)c(F)cn2)cc1Nc1cccc(-c2n[nH]c(C)n2)c1OC | 320 |
| CNC(=O)c1cnc(Nc2cc(C)c(F)cn2)cc1Nc1cccc(-c2nc[nH]n2)c1OC | 310 |
| CNC(=O)c1cnc(Nc2cc(C)c(F)cn2)cc1Nc1cccc(-c2ncn(C)n2)c1OC | 130 |
| CNC(=O)c1cnc(Nc2ccc(C#N)cn2)cc1Nc1cccc(-c2ncn(C)n2)c1OC | 260 |
| CNC(=O)c1cnc(Nc2cc(C)c(F)cn2)cc1Nc1cccc(-c2ccn(C)n2)c1OC | 430 |
| CNC(=O)c1cnc(NC(=O)C2CC2)cc1Nc1cccc(-c2ncn(C)n2)c1OC | 330 |
| CNC(=O)c1cnc(Nc2cc(C)c(F)cn2)cc1Nc1cccc(-c2nnco2)c1OC | 522 |
| CNC(=O)c1cnc(Nc2cc(C)c(F)cn2)cc1Nc1cccc(-c2nnc(C)o2)c1OC | 570 |

Tested on: not listed separately
Assay: Metabolic stability in mouse liver microsomes assessed as compound remaining incubated for 10 mins
Type: ADME, Microsome
Details: read-out: Stability
Outline: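 Mouse liver microsomal stability, reported as percent of parent remaining after a 10 min incubation. Values are means of at least three experiments unless otherwise noted.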

| Compound | remaining at 10 min [%] |
| --- | --- |
| [2H]C([2H])([2H])NC(=O)c1cnc(NC(=O)C2CC2)cc1Nc1cccc(-c2ncn(C)n2)c1OC | 89 |
| CNC(=O)c1cnc(Nc2cc(C)nc(C)n2)cc1Nc1cccc(-c2ncn(C)n2)c1OC | 73 |
| CNC(=O)c1cnc(Nc2cc(C)c(F)cn2)cc1Nc1cccc(-c2ncnn2C)c1OC | 9 |
| CNC(=O)c1cnc(Nc2cc(C)c(F)cn2)cc1Nc1cccc(-c2n[nH]c(C)n2)c1OC | 63 |
| CNC(=O)c1cnc(Nc2cc(C)c(F)cn2)cc1Nc1cccc(-c2nc[nH]n2)c1OC | 51 |
| CNC(=O)c1cnc(Nc2cc(C)c(F)cn2)cc1Nc1cccc(-c2ncn(C)n2)c1OC | 80 |
| CNC(=O)c1cnc(Nc2ccc(C#N)cn2)cc1Nc1cccc(-c2ncn(C)n2)c1OC | 85 |
| CNC(=O)c1cnc(Nc2cc(C)c(F)cn2)cc1Nc1cccc(-c2ccn(C)n2)c1OC | 66 |
| CNC(=O)c1cnc(NC(=O)C2CC2)cc1Nc1cccc(-c2ncn(C)n2)c1OC | 93 |
| CNC(=O)c1cnc(Nc2cc(C)c(F)cn2)cc1Nc1cccc(-c2nnco2)c1OC | 46 |
| CNC(=O)c1cnc(Nc2cc(C)c(F)cn2)cc1Nc1cccc(-c2ccnn2C)c1OC | 15 |
| CNC(=O)c1cnc(Nc2cc(C)c(F)cn2)cc1Nc1cccc(-c2nncn2C)c1OC | 29 |
| CNC(=O)c1cnc(Nc2cc(C)c(F)cn2)cc1Nc1cccc(-c2nnc(C)o2)c1OC | 70 |

Tested on: not listed separately
Assay: Permeability coefficient, Kp across apical to basolateral side in human Caco2 cells
Type: ADME, cell-based
Details: Caco-2, read-out: permeability
Outline: (§1)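 Caco-2 monolayer permeability measured in both directions, apical-to-basal and basal-to-apical, reported as Pc in nm/s. An efflux ratio was calculated from the two directions.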

| Compound | Papp A→B [×10⁻⁶ cm/s] |
| --- | --- |
| [2H]C([2H])([2H])NC(=O)c1cnc(NC(=O)C2CC2)cc1Nc1cccc(-c2ncn(C)n2)c1OC | < 1.5 |
| CNC(=O)c1cnc(Nc2cc(C)nc(C)n2)cc1Nc1cccc(-c2ncn(C)n2)c1OC | < 1.5 |
| CNC(=O)c1ccc(Nc2cc(Nc3ccc(F)cn3)ncc2C(=O)NC)c(OC)c1 | < 1.5 |
| CNC(=O)c1cnc(Nc2cc(C)c(F)cn2)cc1Nc1cccc(C(N)=O)c1OC | < 1.5 |
| CNC(=O)c1cnc(Nc2ccc(F)cn2)cc1Nc1cccc(C(=O)NC)c1OC | 5 |
| CNC(=O)c1cnc(Nc2ccc(C#N)cn2)cc1Nc1cccc(-c2ncn(C)n2)c1OC | 1.8 |
| CNC(=O)c1cnc(NC(=O)C2CC2)cc1Nc1cccc(-c2ncn(C)n2)c1OC | 2.3 |
| CNC(=O)c1cnc(Nc2ccc(F)cn2)cc1Nc1cccc(C(=O)O)c1OC | < 1.5 |

Tested on: not listed separately
Assay: Metabolic stability in mouse liver microsomes assessed as half life
Type: ADME, Microsome
Details: not given
Outline: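 Liver microsomes from human, rat, mouse, dog, cynomolgus monkey and rabbit were incubated with compound. Stability is reported as half-life (T1/2, min). Values are means of at least three separate experiments.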

| Compound | half-life [h] |
| --- | --- |
| [2H]C([2H])([2H])NC(=O)c1cnc(NC(=O)C2CC2)cc1Nc1cccc(-c2ncn(C)n2)c1OC | > 2 |

Tested on: not listed separately
Assay: Permeability coefficient, Kp across basolateral to apical side in human Caco2 cells
Type: ADME, cell-based
Details: Caco-2, read-out: permeability
Outline: as §1

| Compound | Papp B→A [×10⁻⁶ cm/s] |
| --- | --- |
| CNC(=O)c1cnc(Nc2cc(C)c(F)cn2)cc1Nc1cccc(C(N)=O)c1OC | 26 |
